Bioassay records deposited in PubChem by several laboratories.
The list is not random: actives were taken first. Their share in the collection is about 2.6%.
Platelet DG rel: modulates dense granule release in human platelets; human platelet-rich plasma, SFLLRN dense granule ATP release, luminescence; inhibition, %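 (compounds screened at 7.5 µM in platelet-rich plasma)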; 0.22% of 300,000 active; AID 1663;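 active means mean replicate score, as percent of positive control, at or above 50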
Rce1 inh: yeast Ras-converting enzyme inhibition; Q03530; yeast membranes, quenched prenylated peptide cleavage fluorescence; calls only; 0.27% of 290,000 active;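 active means fall in fluorescence gain of 50% or more versus controls, with final raw signal at or below 3038400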
TAAR1 ag: human TAAR1 agonism; Q96RJ0; CHO RD-HGA16 TAAR1, Fluo-8 calcium fluorescence; vehicle wells 0%, saturating PEA agonist 100%; activation, % at 3 µM; 0.99% of 360,000 active;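 active means activation above the mean activation of all test compounds in the run plus 3 SD, cut at about 38% in these data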
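Assay system: CHO-derived RD-HGA16 cells with stable Gα16 and human TAAR1; timing: 17-24 h seeding, 75 min 37 °C dye, 30 min RT; read-out: % activation from peak over basal fluorescence ratio, DMSO-to-PEA scaled; measured by: kinetic Fluo-8 calcium fluorescence; benchmarks: low control DMSO, high control PEA (EC100); doses: 3 µM single concentration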
VLA-4 inh: inhibition in a human VLA-4 binding assay. P13612. VLA-4 expressing cells, ligand binding flow cytometry. inhibition, % (about 7 µM as worked out from the volumes in the protocol). 0.2% of 330,000 active; in the data active means inhibition above about 50%
Target sequence (P13612 whole entry, looked up): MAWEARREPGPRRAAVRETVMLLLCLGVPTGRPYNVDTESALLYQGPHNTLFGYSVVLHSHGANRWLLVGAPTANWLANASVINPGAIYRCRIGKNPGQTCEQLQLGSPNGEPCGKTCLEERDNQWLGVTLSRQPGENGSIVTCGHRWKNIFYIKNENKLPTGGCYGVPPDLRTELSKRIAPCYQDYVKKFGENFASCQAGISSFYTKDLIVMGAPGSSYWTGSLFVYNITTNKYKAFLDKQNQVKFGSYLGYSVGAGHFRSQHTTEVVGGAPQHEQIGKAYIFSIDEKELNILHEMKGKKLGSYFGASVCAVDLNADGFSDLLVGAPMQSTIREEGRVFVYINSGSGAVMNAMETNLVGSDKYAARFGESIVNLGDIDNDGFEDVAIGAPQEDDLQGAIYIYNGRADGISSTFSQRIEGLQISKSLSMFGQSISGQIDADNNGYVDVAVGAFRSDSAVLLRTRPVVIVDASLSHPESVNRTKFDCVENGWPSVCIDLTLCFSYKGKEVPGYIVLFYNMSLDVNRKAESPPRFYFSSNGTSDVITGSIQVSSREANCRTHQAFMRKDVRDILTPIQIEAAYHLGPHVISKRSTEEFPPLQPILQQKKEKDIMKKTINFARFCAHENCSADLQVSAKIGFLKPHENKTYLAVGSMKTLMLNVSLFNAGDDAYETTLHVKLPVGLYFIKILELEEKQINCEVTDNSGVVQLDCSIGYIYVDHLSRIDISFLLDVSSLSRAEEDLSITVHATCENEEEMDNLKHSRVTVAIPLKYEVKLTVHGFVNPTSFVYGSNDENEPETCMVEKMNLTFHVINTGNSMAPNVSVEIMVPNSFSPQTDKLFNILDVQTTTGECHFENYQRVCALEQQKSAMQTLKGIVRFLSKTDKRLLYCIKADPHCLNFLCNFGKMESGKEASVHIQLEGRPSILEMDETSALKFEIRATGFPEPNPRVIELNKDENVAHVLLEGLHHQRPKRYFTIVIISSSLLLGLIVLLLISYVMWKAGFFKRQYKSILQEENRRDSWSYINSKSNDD
TAAR1 antagonist: human TAAR1 antagonism; 1.5% of 360,000 active; AID 624466; inhibition, % at 3 µM; Q96RJ0; CHO RD-HGA16 TAAR1, Fluo-8 calcium fluorescence, antagonist;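 active means inhibition above a per-plate cutoff, the mean inhibition of test compounds on that plate plus 3 SD, cut at about 49% in these data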
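test system = CHO RD-HGA16 cells bearing hTAAR1 | replication = singlicate | controls = DMSO-only wells and EC80 β-PEA-stimulated wells | reagent = EC80 β-phenethylamine stimulus | read-out basis = percent inhibition of PEA-evoked calcium signal, max/basal emission ratio | schedule = seeding 17-24 h prior, 75-min 37 °C, 30-min RT dye loading | signal = kinetic Fluo-8 calcium fluorescence measurement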
TAAR1 ag confirm: human TAAR1 agonism, confirmed; shares compounds with TAAR1 ag; CHO RD-HGA16 TAAR1, Fluo-8 calcium fluorescence; scaled: DMSO 0%, maximal phenethylamine 100%; activation, % at 3 µM; 82% of 2,400 active; AID 651783;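 active means activation above a cutoff set at the run's mean compound activation plus 3 SD, cut at about 39% in these data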
Ga16 nonsel ag: nonselective agonist in parental cells, TAAR1 agonist counter-screen | shares compounds with TAAR1 ag | CHO-Ga16 parental, Fluo-8 calcium fluorescence; normalized to maximal ATP response, DMSO zero | activation, % at 3 µM | 50% of 2,400 active | AID 651787;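 active means activation above the run cutoff, the mean activation over all tested wells plus 3 SD, cut at about 12% in these data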
TAAR1 desens: TAAR1 response desensitization, agonist counter-screen; CHO RD-HGA16 hTAAR1, Fluo-8 calcium, beta-PEA response inhibition; shares compounds with TAAR1 ag; inhibition, % at 3 µM; 46% of 2,400 active;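 active means inhibition above the run cutoff, the mean inhibition of all test compounds plus 3 SD, cut at about 49% in these data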;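 further: beta-PEA stimulus applied at its EC80; loss of beta-PEA calcium signal after compound pretreatment read as receptor desensitization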
Ga16 nonsel ant: nonselective Ga16 antagonism, counter-screen. inhibition, % at 3 µM. shares compounds with TAAR1 ag. CHO-Ga16 ATP-induced calcium, Fluo-8 fluorescence. 39% of 2,400 active. AID 651952;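 active means inhibition above the plate's mean compound inhibition plus 3 SD, computed per plate, cut at about 22% in these data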
Large screens that a line does not name were inactive (follow-up assays come after a bar, where shown).

O=C(NN1C(=O)C2C(c3ccccc3)C=CC(c3ccccc3)C2C1=O)c1ccccc1 (stereo not drawn)	TAAR1 ag 69.8, TAAR1 antagonist 68.4 | TAAR1 ag confirm inactive | Ga16 nonsel ag 12.8 | TAAR1 desens inactive | Ga16 nonsel ant 28.6
CCOc1ccc(S(=O)(=O)N2CCCC(C(=O)NCc3ccccn3)C2)cc1C (stereo not drawn)	none
CN(CCc1ccccc1)c1cc2c(c3c1ccn3C)C1CCC2O1 (stereo not drawn)	TAAR1 ag 77.8, TAAR1 antagonist 69.0 (no result: Platelet DG rel, Rce1 inh, VLA-4 inh) | TAAR1 ag confirm 94.1 | Ga16 nonsel ag inactive | TAAR1 desens 78.5 | Ga16 nonsel ant inactive
O=C(NCCc1ccccc1)c1[nH]c(C(F)(F)F)nc1-c1ccccc1	TAAR1 ag 69 (no result: Platelet DG rel, Rce1 inh, VLA-4 inh) | TAAR1 ag confirm 80 | Ga16 nonsel ag inactive | TAAR1 desens 58 | Ga16 nonsel ant inactive
CN(C(=O)Nc1cnc2ccccc2c1)c1ccccc1	none
CCCCCCCOC(=O)C[N+](C)(C)CCOC1CC2CCC1(C)C2(C)C (stereo not drawn)	TAAR1 ag 56.3 (no result: Rce1 inh, VLA-4 inh) | TAAR1 ag confirm 74.3 | Ga16 nonsel ag 38.2 | TAAR1 desens inactive | Ga16 nonsel ant 35.0
COc1cc(C)ccc1S(=O)(=O)NC(=O)C1(C)CCN1C(=O)Cc1ccccc1Cl (stereo not drawn)	none (no result: Platelet DG rel, Rce1 inh, VLA-4 inh)
Cc1cc(/C=C2\C(=N)N3N=C(c4ccco4)SC3=NC2=O)c(C)n1Cc1ccccc1	TAAR1 ag 130, TAAR1 antagonist 103 | TAAR1 ag confirm 107 | Ga16 nonsel ag 79 | TAAR1 desens 104 | Ga16 nonsel ant 91
O=c1[nH]nc(Br)c(=O)n1C(c1ccccc1)c1ccccc1	TAAR1 ag 71.3 (no result: Platelet DG rel, Rce1 inh, VLA-4 inh) | TAAR1 ag confirm 46.9 | Ga16 nonsel ag 25.5 | TAAR1 desens inactive | Ga16 nonsel ant inactive
COCCCNC1=C(C#N)C(=O)NC(c2cccs2)S1 (stereo not drawn)	none (no result: Platelet DG rel, Rce1 inh, VLA-4 inh)
Cc1c(C(=O)NCc2ccc(C(F)(F)F)cc2)sc(=O)n1Cc1cccc(F)c1	TAAR1 ag 127.0, TAAR1 antagonist 100.2 (no result: Platelet DG rel, Rce1 inh, VLA-4 inh) | TAAR1 ag confirm 113.9 | Ga16 nonsel ag 77.2 | TAAR1 desens 97.0 | Ga16 nonsel ant 70.7
O=C(CCN1C(=O)CSc2ccccc21)Nc1cccc(C(F)(F)F)c1	none (no result: Platelet DG rel, Rce1 inh)
CN(C)c1ccc(N=C/C=C2\N(C)c3ccccc3C2(C)C)cc1	TAAR1 ag 46.8 | TAAR1 ag confirm 73.8 | Ga16 nonsel ag 14.5 | TAAR1 desens inactive | Ga16 nonsel ant inactive
COCOCCn1cc(CN2CCS(=O)(=O)N(Cc3ccc(-c4ccc(C)cc4)cc3)C(C)C2=O)nn1 (stereo not drawn)	none (no result: Platelet DG rel, Rce1 inh, VLA-4 inh)
CCN1CCN(C(=O)CCc2nnc3ccc(N4CCN(c5cccc(OC)c5)CC4)nn23)CC1	none
O=C(NCc1ccccc1)C(c1ccc(Cl)cc1)N(C(=O)c1csnn1)C1CC1 (stereo not drawn)	none (no result: Rce1 inh)
Cn1c2c(c(=O)c3ccccc31)CCCC2	none
Cc1ccc(/C(O)=C/C(=O)C(=O)NC23CC4CC(CC(C4)C2)C3)cc1	none
CCc1ccc(N2CC(C(=O)NCC(C)(C)N3CCOCC3)CC2=O)cc1 (stereo not drawn)	none (no result: Platelet DG rel, Rce1 inh)
COc1cccc(Nc2nc(NCCO)c3ccccc3n2)c1	TAAR1 ag 50 | TAAR1 ag confirm 80 | Ga16 nonsel ag inactive | TAAR1 desens 60 | Ga16 nonsel ant inactive
O=C(c1[nH]c(C(F)(F)F)nc1-c1ccccc1)N1CCc2ccccc2C1	TAAR1 ag 81 (no result: Platelet DG rel, Rce1 inh, VLA-4 inh) | TAAR1 ag confirm 93 | Ga16 nonsel ag inactive | TAAR1 desens 56 | Ga16 nonsel ant inactive
CN1C(C(=O)NCCc2cccs2)CC2Cn3c(nc4cc(Cl)c(Cl)cc43)C21 (stereo not drawn)	TAAR1 ag 69 | TAAR1 ag confirm 83 | Ga16 nonsel ag inactive | TAAR1 desens inactive | Ga16 nonsel ant inactive
O=C(Nc1ccc(F)cc1)c1cc(-c2ccncc2)nc2c(Cl)cccc12	none
OC[C@@H]1CN(CCc2ccccc2)C[C@H](n2cnc3c(N4CCOCC4)ncnc32)O1	TAAR1 ag 61 (no result: Platelet DG rel, Rce1 inh, VLA-4 inh) | TAAR1 ag confirm 74 | Ga16 nonsel ag inactive | TAAR1 desens inactive | Ga16 nonsel ant inactive
CN1CCN(/N=C/c2ccc(N(c3ccccc3)c3ccccc3)cc2)CC1	TAAR1 ag 72.7, TAAR1 antagonist 49.7 | TAAR1 ag confirm 71.6 | Ga16 nonsel ag 27.6 | TAAR1 desens 55.8 | Ga16 nonsel ant 35.3
CN1CCCCC1(C)C(=O)NCc1ccc(C(C)(C)C)cc1 (stereo not drawn)	none (no result: Platelet DG rel, Rce1 inh, VLA-4 inh)
Cc1nn(CC(=O)N2CCc3ccccc3C2)c(C)c1[N+](=O)[O-]	TAAR1 ag 57.9 | TAAR1 ag confirm 68.6 | Ga16 nonsel ag inactive | TAAR1 desens inactive | Ga16 nonsel ant inactive
COc1cc(NC(=O)CCCN2C(=O)NC(C)(C)C2=O)cc(OC)c1	none (no result: Platelet DG rel, Rce1 inh)
O=C(c1[nH]c(C(F)(F)F)nc1-c1ccccc1)N1CCCCC1	none (no result: Platelet DG rel, Rce1 inh, VLA-4 inh)
CN(C)c1ccc(C=C2SC(=S)NC2=O)cc1	TAAR1 ag 69, TAAR1 antagonist 57 (no result: Platelet DG rel, Rce1 inh, VLA-4 inh) | TAAR1 ag confirm 57 | Ga16 nonsel ag 85 | TAAR1 desens 69 | Ga16 nonsel ant 78
Cc1cc(C)c(C#N)c(SCC(=O)c2cc(C)n(CCc3ccccc3)c2C)n1	TAAR1 ag 91, TAAR1 antagonist 52 | TAAR1 ag confirm 93 | Ga16 nonsel ag inactive | TAAR1 desens 100 | Ga16 nonsel ant inactive
CC(=O)Nc1sc(/C(C#N)=C/c2ccc(Cl)c(Cl)c2)nc1-c1ccc(C)cc1	TAAR1 ag 68, TAAR1 antagonist 81 (no result: Rce1 inh, VLA-4 inh) | TAAR1 ag confirm 42 | Ga16 nonsel ag 56 | TAAR1 desens 76 | Ga16 nonsel ant 67
COc1ccc(NC(=O)C2CC(=O)NC(Nc3cccc(C)c3)=N2)cc1 (stereo not drawn)	TAAR1 ag 51.0 | TAAR1 ag confirm 53.7 | Ga16 nonsel ag inactive | TAAR1 desens inactive | Ga16 nonsel ant inactive
Cc1n[nH]c(C)c1N1C(=O)c2cccc3c(N4CCCCCC4)ccc(c23)C1=O	TAAR1 ag 148.0, TAAR1 antagonist 82.2 | TAAR1 ag confirm 87.7 | Ga16 nonsel ag 119.1 | TAAR1 desens 74.5 | Ga16 nonsel ant 82.3
CCC(CO)Oc1cc(NCc2ccc(C)cc2)c2ncn(C(C)C)c2c1 (stereo not drawn)	none (no result: Platelet DG rel, Rce1 inh)
O=C(Nc1nnc(-c2ccccc2)o1)c1ccc(Cl)cc1	TAAR1 ag 76 | TAAR1 ag confirm inactive | Ga16 nonsel ag 16 | TAAR1 desens inactive | Ga16 nonsel ant inactive
COC(=O)C1=C(C)N(Cc2cccc(C(F)(F)F)c2)C(=NCc2ccc(OC)cc2)NC1c1ccccc1 (stereo not drawn)	TAAR1 ag 51, TAAR1 antagonist 59 (no result: Platelet DG rel, Rce1 inh, VLA-4 inh) | TAAR1 ag confirm 38 | Ga16 nonsel ag 25 | TAAR1 desens inactive | Ga16 nonsel ant 45
